Measurements from ChEMBL document CHEMBL1149165, “Significant differences in biological parameters between prodrugs cleavable by carboxypeptidase G2 that generate 3,5-difluoro-phenol and -aniline nitrogen mustards in gene-directed enzyme prodrug therapy systems” (J Med Chem, 2004).

Tests used:
[1] = The chemical half-life by HPLC; format: ADME
Summary of the method: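 10 mM DMSO stocks diluted 100-fold to 100 µM in 100 mM Tris-HCl pH 7.3 with 260 µM ZnCl₂. Remaining parent measured over time by isocratic reverse-phase HPLC (phenyl column, 0.1% TFA with 65-85% methanol, 250-275 nm), using repeat or delayed injections. Half-life from one-phase exponential decay fit, maximum 1 and minimum 0.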

MDA-MB-361 = test: Ratio of the IC50 in thebeta-Gal- and CPG2-expressing cell line; format: functional, Homo sapiens
Summary of the method: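 Degree of activation: IC50 in β-Gal-expressing MDA MB 361 cells divided by IC50 in stCPG2(Q)3-expressing cells. Both IC50s are from sulforhodamine-B regrowth assays after two-stage prodrug exposure, fitted to a log dose-effect sigmoid.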

[2] = substrate: O=C(O)CCC[C@H](NC(=O)Nc1cc(F)c(N(CCCl)CCCl)c(F)c1)C(=O)O; test: Michaelis-Menten constant towards carboxypeptidase G2 enzyme; settings: Pseudomonas aeruginosa
Summary of the method: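 CPG2 (50 mU) with prodrug at 5-50 µM in 5 µM steps, diluted from DMSO concentrates into 100 mM Tris-HCl pH 7.3 with 260 µM ZnCl₂, 37 °C. Remaining prodrug measured by isocratic reverse-phase HPLC (phenyl column, 0.1% TFA/methanol, 250-275 nm) at 0, 5, 10, 15 and 20 min.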

O=C(O)CCC[C@H](NC(=O)Oc1cc(F)c(N(CCCl)CCCl)c(F)c1)C(=O)O
half-life [1]: 45 min

CS(=O)(=O)OCCN(CCCl)c1c(F)cc(OC(=O)N[C@@H](CCCC(=O)O)C(=O)O)cc1F
Degree of activation (MDA-MB-361): 0.9 fold

B1: Carboxypeptidase G2 (Pseudomonas aeruginosa (strain ATCC 15692 / PAO1 / 1C / PRS 101 / LMG12228)), Q9I056 (protein)
chain: MHARRLPRLLPLALAFLLSPAAFAADTPAAELLRQAEAERPAYLDTLRQLVAVDSGTGQAEGLGQLSALLAERLQALGAQVRSAPATPSAGDNLVATLDGTGSKRFLLMIHYDTVFAAGSAAKRPFREDAERAYGPGVADAKGGVAMVLHALALLRQQGFRDYGRITVLFNPDEETGSAGSKQLIAELARQQDYVFSYEPPDRDAVTVATNGIDGLLLEVKGRSSHAGSAPEQGRNAILELSHQLLRLKDLGDPAKGTTLNWTLARGGEKRNIIPAEASAEADMRYSDPAESERVLADARKLTGERLVADTEVSLRLDKGRPPLVKNPASQRLAETAQTLYGRIGKRIEPIAMRFGTDAGYAYVPGSDKPAVLETLGVVGAGLHSEAEYLELSSIAPRLYLTVALIRELSAD
Km [2]: 7.7 µM
